Source: PubChem (The Scripps Research Institute Molecular Screening Center)
GalR3 antag: blocks the human galanin receptor 3. O60755. 0.44% of 360,000 active. inhibition, % at 3 µM. HEK293 GalR3-CNG cAMP membrane potential fluorescence; galR3 body fused to GalR1 C-terminus;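 active = inhibition above the screen-wide average plus 3 SD, cut at about 13% in these data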;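 also: forskolin and galanin both at EC90 stimulate the cells; cAMP rise reported by CNG channel membrane potential dye signal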
Target sequence (O60755 1-299 limits assumed): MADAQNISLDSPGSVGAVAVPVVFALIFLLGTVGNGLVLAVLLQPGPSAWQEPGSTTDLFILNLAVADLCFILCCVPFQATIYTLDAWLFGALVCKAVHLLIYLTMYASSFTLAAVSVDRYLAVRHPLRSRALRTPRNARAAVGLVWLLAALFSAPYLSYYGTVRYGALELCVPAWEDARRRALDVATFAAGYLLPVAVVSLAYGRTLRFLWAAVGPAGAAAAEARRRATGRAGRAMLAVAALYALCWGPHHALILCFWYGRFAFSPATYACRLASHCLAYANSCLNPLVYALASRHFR
OX1R antag-1: antagonists of human orexin 1 receptor (OX1R). O43613. OX1R-expressing cells, FRET antagonist read-out. inhibition, % at 6.6 µM. 1.8% of 330,000 active. AID 485270; in the data active = inhibition mostly above about 38%, no sharp cut-off; inactive = mostly below about 40%
GPR7 antag: antagonists of human GPR7 (neuropeptides B/W receptor 1); P48145; GPR7-expressing cells, fluorescence antagonist assay; inhibition, % at 4.4 µM; 1.1% of 290,000 active; in the data active = inhibition above about 16%, passing the limit was not always enough;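 also: cells stimulated with the agonist NPW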
Target sequence (P48145 whole entry, looked up): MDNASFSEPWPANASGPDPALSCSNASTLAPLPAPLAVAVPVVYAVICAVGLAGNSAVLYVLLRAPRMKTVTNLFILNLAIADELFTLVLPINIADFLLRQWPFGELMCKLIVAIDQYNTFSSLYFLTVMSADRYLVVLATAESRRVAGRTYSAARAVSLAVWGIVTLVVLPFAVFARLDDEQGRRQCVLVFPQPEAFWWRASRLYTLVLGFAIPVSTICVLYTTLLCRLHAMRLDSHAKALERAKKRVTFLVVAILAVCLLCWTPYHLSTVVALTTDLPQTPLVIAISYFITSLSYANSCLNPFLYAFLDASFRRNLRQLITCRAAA
OX1R antag-2: human HCRTR1 antagonism; CHO/OX1R cells, Fluo-8 calcium fluorescence, orexin A; inhibition, % at 5 µM; 0.43% of 330,000 active;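 active = inhibition above its plate's threshold, mean inhibition of all tested compounds on the plate plus 3 SD, cut at about 37% in these data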
CHO parental Ca: counter-screen: ATP calcium response change in parental CHO cells. parental CHO-K1, ATP-induced calcium, Fluo-8 fluorescence. inhibition, % at 5.6 µM. 0.63% of 330,000 active. AID 463079;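 active = inhibition above that plate's mean sample inhibition plus 3 SD, cut at about 26% in these data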
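Assay system – parental CHO cells · Reagent – ATP stimulus · Detection – intracellular calcium via Fluo-8 no-wash fluorescent dye · Evaluation – percent inhibition of ATP-evoked calcium rise, normalized to controls · Controls – ATP wells versus no-ATP DMSO wells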
OX1R HTRF conf: OX1R (human) antagonism, HTRF confirmed; shares compounds with OX1R antag-1; OX1R-expressing cells, HTRF antagonist assay; inhibition, % at 6.6 µM; 49% of 1,800 active; AID 492964; in the data active = inhibition above about 55%;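 also: CHO cells expressing OX1R stimulated with orexin A at about EC80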
CHO-K1 HTRF cnt: counter-screen for OX1R antagonists: effect in parental CHO-K1 cells | HTRF counterscreen | 48% of 1,800 active | inhibition, % at 6.6 µM | shares compounds with OX1R antag-1 | AID 493232; in the data active = inhibition above about 17%
A number is an active result; – = inactive; · = not tested or not shown. In the library only some 3.1% were active in any assay of this set; here they are far more common.

SMILES | GalR3 antag | OX1R antag-1 | GPR7 antag | OX1R antag-2 | CHO parental Ca | OX1R HTRF conf | CHO-K1 HTRF cnt
O=C1c2ccc(Oc3ccc4c(c3)C(=O)N(CCCO)C4=O)cc2C(=O)N1CCCO | – | 136 | – | – | – | – | 25
CN(CCO)C1=NS(=O)(=O)c2cc([N+](=O)[O-])ccc21 | – | 95 | – | – | – | 66 | 94
CCCSCCCNC(=O)CN1C(=O)COc2ccc(S(=O)(=O)N3CCCC3)cc21 | – | – | – | – | – | · | ·
CC(=O)c1sc(N/N=C\c2c(O)ccc3ccccc23)nc1C | – | 85.2 | · | – | – | 58.2 | –
O=C(Cc1cccs1)Nc1nc(-c2cccnc2)cs1 | – | – | – | – | – | · | ·
CCn1cc(/C=N/NC(=O)COc2cccc3cccnc23)c2ccccc21 | – | – | – | – | – | · | ·
CCCNC(=S)NCc1ccc(Cl)cc1 | – | – | – | – | – | · | ·
NS(=O)(=O)c1ccc(NCCCn2ccnc2)c([N+](=O)[O-])c1 | – | 80.5 | – | – | – | – | 49.8
COC(=O)N/N=C/c1ccc([N+](=O)[O-])s1 | – | 105.8 | – | – | – | – | 84.9
COc1cccc(N=Nc2c(=O)[nH]n3c(=O)cc(C)[nH]c23)c1 | – | 107.0 | – | – | – | – | 48.5
COc1ccccc1OCC(=O)Nc1ccc(S(=O)(=O)Nc2onc(C)c2C)cc1 | – | – | – | – | – | · | ·
O=C1NC[C@H](CCCCN2C[C@H](Cc3ccc(O)cc3)N(Cc3ccccc3)C(=O)C2=O)N(CC2CCCCC2)C1=O | – | · | · | · | · | · | ·
CC(C)N(C)c1ncnc2c1ncn2[C@H]1CN(CCc2ccccc2)C[C@@H](CO)O1 | – | · | · | · | · | · | ·
Cc1ccccc1N=C1c2cc([N+](=O)[O-])ccc2-c2ncccc21 | – | 159.7 | – | – | – | – | 41.9
CCOc1ccc(S(=O)(=O)N2CCCC(C(=O)N3CCCC3)C2)cc1 (centres undefined) | – | – | – | – | – | · | ·
O=C(CNC(=O)c1ccccc1)c1ccccc1 | – | 84.8 | · | – | – | – | –
O=[N+]([O-])c1ccc(-[n+]2ccc3ccccc3c2)c([N+](=O)[O-])c1 | – | 77.5 | · | – | – | – | 59.6
CCCCCn1c(=O)[nH]c2cc(C(=O)NC3CCN(Cc4ccccc4)CC3)ccc2c1=O | – | – | · | – | – | · | ·
COc1ccccc1OCCCOc1cccc(/C=C2\SC(=O)NC2=O)c1 | – | 78 | – | – | – | – | 22
CCOc1ccccc1CNC(=O)c1cc2oc3ccccc3c2n1C | – | – | – | – | – | · | ·
CCCCC[n+]1ccn(C2=C([O-])c3ccccc3C(=O)/C2=N\S(=O)(=O)c2ccccc2)c1 | – | 100 | – | – | – | – | 52
O=C(O)c1c2c(nc3ccccc13)/C(=C/c1c(F)cccc1F)CCC2 | – | 112.5 | – | – | – | – | 17.8
COc1ccccc1N1CCN(/N=C/C(Cl)=C/c2ccccc2)CC1 | – | – | – | – | – | · | ·
CN1CCN(c2ncnc3c2ncn3[C@H]2CN(Cc3ccc(C(=O)O)cc3)C[C@@H](CO)O2)CC1 | – | · | · | · | · | · | ·
COC(=O)c1cc2c(c3c4cc(F)ccc4n(S(=O)(=O)c4cccc(C)c4)c13)C(=O)N(Cc1ccc(C(F)(F)F)cc1)C2 | – | · | · | · | · | · | ·
SMILES | GalR3 antag | OX1R antag-1 | GPR7 antag | OX1R antag-2 | CHO parental Ca | OX1R HTRF conf | CHO-K1 HTRF cnt
CNc1c(C(=O)O)ccc2c1C(=O)c1ccccc1C2=O | – | 111 | – | – | – | 62 | 86
O=C(Nc1cccc([N+](=O)[O-])c1)c1cnccn1 | – | – | – | – | – | · | ·
O=C(O)c1cccc2c1C(=O)c1ccccc1C2=O | – | 85 | – | – | – | 64 | 110
Cn1c(SCC(=O)N/N=C/c2ccc([N+](=O)[O-])s2)nnc1-c1ccccc1 | – | 86.7 | – | – | – | – | 51.8
Cc1ccc(C(=O)c2cn[nH]c2-c2ccccc2O)cc1 | – | – | – | – | – | · | ·
Cc1ccc2c(c1)c(-c1ccccc1)nc1nnnn12 | – | – | – | – | – | · | ·
CCCCNS(=O)(=O)c1cccc(NC(=O)[C@@H]2O[C@H](CO)[C@H](O)[C@H](O)[C@H]2O)c1 | – | · | · | · | · | · | ·
COc1ccc(N2CCN(C3CC(=O)N(Cc4ccccc4)C3=O)CC2)cc1 (centres undefined) | – | – | – | – | – | · | ·
O=[N+]([O-])c1ccc(-n2cccn2)c(-c2nn[nH]n2)c1 | – | 108.2 | – | – | – | – | 54.0
CC(C)[n+]1ccn(C2=C([O-])c3ccccc3C(=O)/C2=N\S(=O)(=O)c2ccccc2)c1 | – | 77 | – | – | – | 69 | 96
COc1ccc(NC(=O)N(C)C[C@@H]2OCc3cnnn3CCCC(=O)N([C@@H](C)CO)C[C@H]2C)c(OC)c1 | – | · | · | · | · | · | ·
CCOC(=O)c1ccc([N+](=O)[O-])cc1NC(C)=O | – | 82.8 | – | – | – | – | 43.7
Cc1nc(-c2ccc([N+](=O)[O-])cc2)sc1C(=O)O | – | 155.9 | – | – | – | – | 75.8
O=C(c1ccco1)N1CCN(C(=O)c2cn(-c3ccccc3)nc2-c2ccc(F)cc2)CC1 | – | · | · | · | · | · | ·
O=C(Oc1ccc(-c2nnco2)cc1)c1cc(S(=O)(=O)N2CCOCC2)ccc1F | – | · | · | · | · | · | ·
COc1ccc(CNC(=O)c2cc(=O)c3ccccc3o2)cc1 | – | – | – | – | – | · | ·
NC(=NCCc1ccccc1)NC(=O)c1cc(Cl)ccc1O | – | – | · | – | – | · | ·
CCOC(=O)c1oc2ccccc2c1COC(=O)CNC(=O)c1cc(OC)c(OC)c(OC)c1 | – | – | · | – | – | · | ·
Cc1occc1-c1n[nH]c(=S)n1-c1ccccc1 | – | – | – | – | – | · | ·
O=C(C1CCCN1S(=O)(=O)c1cccc2nsnc12)N1CCN(c2ccccc2)CC1 (centres undefined) | · | – | – | – | – | · | ·
COc1ccc(-c2sc(Nc3ccccc3)n[n+]2C)c(C)c1C | – | – | – | – | – | · | ·
O=C(Nc1nc2nc(-c3ccccc3)cc(-c3ccccc3)n2n1)c1ccco1 | – | 79.6 | – | – | – | – | –
CC(OC(=O)C1=COCCO1)C(=O)NC(C)c1ccc(Cl)cc1Cl (centres undefined) | – | – | · | – | – | · | ·
CCN(CC)S(=O)(=O)c1ccc(NC(=O)CSc2nnc(-c3cccc(OC)c3)n2C)cc1 | – | – | – | – | – | · | ·
CCOC(=O)N/N=C\c1ccc([N+](=O)[O-])o1 | – | 78 | – | – | – | – | 79
SMILES | GalR3 antag | OX1R antag-1 | GPR7 antag | OX1R antag-2 | CHO parental Ca | OX1R HTRF conf | CHO-K1 HTRF cnt
CCCC[n+]1ccn(C2=C([O-])c3ccccc3C(=O)/C2=N\S(=O)(=O)c2ccccc2)c1 | – | 165 | – | – | – | – | 94
O=[N+]([O-])c1ccc(-n2cnc3ccccc32)c([N+](=O)[O-])c1 | – | 107.1 | – | – | – | – | 44.6
O=C(NC1CCCCC1)C(c1cccnc1)N(C(=O)c1csnn1)c1ccccc1 (centres undefined) | – | – | – | – | – | · | ·
O=C1c2ccc(-c3ccc4c(c3)C(=O)N(CCO)C4=O)cc2C(=O)N1CCO | – | 174 | – | – | – | 66 | 82
O=C(CNC(=O)c1ccc(Br)cc1)NCC(=O)OCC(=O)c1ccc([N+](=O)[O-])cc1 | – | 86.9 | – | – | – | – | 49.7
Cn1c2ccccc2n2c(=O)c(=O)n(CC(=O)c3ccc(Cl)cc3)nc12 | – | – | – | – | – | · | ·
